Experimental data from ChEMBL document CHEMBL1132269, “Self-immolative anthracycline prodrugs for suicide gene therapy” (J Med Chem, 1999).
Values joined by “and” are separate entries in the source; they are usually repeats but may differ in a detail not shown here. Equal values may be shown once.

What was measured:
MDA-MB-361 [1] = test: The compound was tested for extracellular cytotoxicity against MDA MB 361(mammary carcinoma cell line) expressing carboxypeptidase stCPG2.; format: functional, cell-based; conditions: Homo sapiens
Procedure, shortened: (§1)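 MDA MB 361 breast carcinoma cells stably expressing surface-tethered CPG2 (stCPG2(Q)3), intracellular CPG2 (CPG2*) or control beta-galactosidase (LacZ). Compounds dissolved in DMSO at 10 mM (stock) just before treatment. After exposure, cells harvested and reseeded in quadruplicate at ~2 × 10^3 cells/well. Cells fixed and stained with sulforhodamine-B once control plates reached confluence, absorbance read at 590 nm. Growth expressed as % of control, IC50 interpolated.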

MDA-MB-361 [2] = test: The compound was tested for intracellular cytotoxicity against MDA MB 361(mammary carcinoma cell line) expressing LacZ (beta-galactosidase).; format: functional, cell-based; conditions: Homo sapiens; procedure, shortened: as §1
MDA-MB-361 [3] = test: The compound was tested for intracellular cytotoxicity against MDA MB 361(mammary carcinoma cell line) expressing carboxypeptidase G2(CPG2).; format: functional, cell-based; conditions: Homo sapiens; procedure, shortened: as §1
[4] = Half life period in the absence of CPG2 (carboxypeptidase) enzyme; format: ADME
Procedure, shortened: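 Prodrug at 100 μM in phosphate-buffered saline (pH 7.4), 37 °C, without enzyme; samples injected at timed intervals on reverse-phase HPLC, isocratic methanol/water/10 mM NaH2PO4 (pH 5.0), detection at 500 nm. Chemical half-life from slope of semilog plot.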

CPG2 (carboxypeptidase) = test: Half life period in the presence of CPG2 (carboxypeptidase) enzyme; format: ADME
Procedure, shortened: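 Prodrug at 100 μM in phosphate-buffered saline (pH 7.4), 37 °C, with 50 mU CPG2; timed samples analysed by reverse-phase HPLC, absorbance 500 nm. Plots linear on linear axes, so apparent half-life taken as time for concentration to fall to half its starting value.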

MDA-MB-361 [5] = test: The compound was tested for intracellular cytotoxicity against MDA MB 361(mammary carcinoma cell line) in the presence of CPG2 prodrug; format: functional, cell-based; conditions: Homo sapiens
Procedure, shortened: (§2)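 Cytotoxicity differential: ratio of a prodrug's IC50 in MDA MB 361 cells expressing stCPG2(Q)3 or CPG2* to its IC50 in LacZ control cells. IC50 values come from a sulforhodamine-B growth assay (cells reseeded in quadruplicate after treatment, stained at control confluence, A590, % control growth, interpolation). Prodrug:drug ratio taken in LacZ cells.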

[6] = Ratio of the intracellular cytotoxicities against MDA MB 361(mammary carcinoma cell line) expressing LacZ (beta-galactosidase). between prodrug and drug.; format: functional
Procedure, shortened: (§3)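 MDA MB 361 cells stably expressing surface-tethered CPG2 (stCPG2(Q)3) or β-galactosidase control (LacZ) treated with compound (10 mM DMSO stock made fresh), then reseeded in quadruplicate at ~2 × 10^3 cells/well; fixed and sulforhodamine-B stained when controls confluent, A590. IC50 interpolated from % control growth; ratio = LacZ vs stCPG2(Q)3 IC50 or prodrug vs drug IC50 in LacZ cells.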

[7] = Ratio of the extracellular cytotoxicities against MDA MB 361(mammary carcinoma cell line) expressing LacZ and carboxypeptidase stCPG2 of the prodrug.; format: functional; procedure, shortened: as §3
MDA-MB-361 [8] = test: The compound was tested for extracellular cytotoxicity against MDA MB 361(mammary carcinoma cell line) in the presence of stCPG2 prodrug; format: functional, cell-based; conditions: Homo sapiens; procedure, shortened: as §2

| SMILES | IC50 (MDA-MB-361 [1]) [nM] | IC50 (MDA-MB-361 [2]) [nM] | IC50 (MDA-MB-361 [3]) [nM] | half-life [4] [h] | half-life (CPG2 (carboxypeptidase)) [h] | IC50 (MDA-MB-361 [5]) [nM] | Ratio [6] | Ratio [7] | IC50 (MDA-MB-361 [8]) [nM] |
| --- | --- | --- | --- | --- | --- | --- | --- | --- | --- |
| COc1cccc2c1C(=O)c1c(O)c3c(c(O)c1C2=O)C[C@@](O)(C(=O)CO)C[C@@H]3O[C@H]1C[C@H](N)[C@H](O)[C@H](C)O1 [DOXORUBICIN] | 18 | 12 | 33 |  |  |  |  |  |  |
| COc1cccc2c1C(=O)c1c(O)c3c(c(O)c1C2=O)C[C@@](O)(C(C)=O)C[C@@H]3OC1CC(NC(=O)OCc2ccc(OC(=O)NC(CCC(=O)O)C(=O)O)cc2)C(O)C(C)O1 (stereo partly drawn) |  | 115 |  | 24.7 | 2.21 | 405 | 6.8 | 0.3 and 0.7 | 177 |
| COc1cccc2c1C(=O)c1c(O)c3c(c(O)c1C2=O)C[C@@](O)(C(=O)CO)C[C@@H]3OC1CC(NC(=O)OCc2ccc(OC(=O)NC(CCC(=O)O)C(=O)O)cc2)C(O)C(C)O1 (stereo partly drawn) |  | 279 |  | 28.4 | 4.46 | 204 | 23.3 | 1.4 and 3 | 92 |
| COc1cccc2c1C(=O)c1c(O)c3c(c(O)c1C2=O)C[C@@](O)(C(C)=O)C[C@@H]3O[C@H]1C[C@H](N)[C@H](O)[C@H](C)O1 [DAUNORUBICIN] |  | 17 |  |  |  | 36 |  |  | 21 |
| COc1cccc2c1C(=O)c1c(O)c3c(c(O)c1C2=O)C[C@@](O)(C(=O)CO)C[C@@H]3OC1CC(NC(=O)OCc2ccc(NC(=O)NC(CCC(=O)O)C(=O)O)cc2)C(O)C(C)O1 (stereo partly drawn) |  | 256 |  | 15.8 | 0.7 | 47 | 21.3 | 5.4 and 10.7 | 24 |
| COc1cccc2c1C(=O)c1c(O)c3c(c(O)c1C2=O)C[C@@](O)(C(C)=O)C[C@@H]3OC1CC(NC(=O)OCc2ccc(NC(=O)NC(CCC(=O)O)C(=O)O)cc2)C(O)C(C)O1 (stereo partly drawn) |  | 112 |  | 19.8 | 0.645 | 123 | 6.6 |  | 29 |
